Assay [1] concerns the target NAD(P)H dehydrogenase [quinone] 1 (Homo sapiens) (UniProt P15559). In words: NADH oxidation is used as a measure metabolism since 1 mol of NADH is oxidized for each mole of compound that is reduced. In kind it is functional.
The next assay concerns BE-NQ. In words: Cytotoxicity against BE human colon carcinoma cell lines BE-NQ( high NQO1 activity). Type of assay: functional, cell-based. An outline of the steps:
(§1)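 MTT assay in BE colon carcinoma cells, wild-type (BE-WT) or stably transfected with human NQO1 cDNA (BE-NQ). Cells grown in MEM/10% FBS at 37 °C, 5% CO2, plated at (1–2) × 10^4 cells/mL and attached 16 h. Drug exposure 2 h, then drug-free medium for 5–7 days. MTT for 4 h, formazan dissolved in DMSO, A550. IC50 taken from % control versus concentration plots.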

A further assay has as its system BE-WT. In words: Cytotoxicity against BE human colon carcinoma cell lines BE-WT(No NQO1 activity). In kind it is functional, cell-based. An outline of the steps:
as §1

Assay [2] concerns the target NAD(P)H dehydrogenase [quinone] 1 (Homo sapiens) (UniProt P15559). Briefly: Ability to inactivate Recombinant human NQO1. Type of assay: functional. The arrangement: concentration or dose not given beside the values. An outline of the steps: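 Recombinant hNQO1 (1–2 µg) preincubated 30 min at 22 °C with 10 µM indolequinone, with or without 100 µM NADH, in 25 mM Tris-HCl pH 7.4 + 2 mg/mL Tween-20. Reaction stopped with cold Tris-HCl/250 mM sucrose. Residual activity measured as reduction of 40 µM DPIP with 200 µM NADH (0.7 mg/mL BSA) at 600 nm for 30 s. Reported as % remaining, +NADH versus −NADH.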

Sequence of NAD(P)H dehydrogenase [quinone] 1 (Homo sapiens) (P15559 whole entry): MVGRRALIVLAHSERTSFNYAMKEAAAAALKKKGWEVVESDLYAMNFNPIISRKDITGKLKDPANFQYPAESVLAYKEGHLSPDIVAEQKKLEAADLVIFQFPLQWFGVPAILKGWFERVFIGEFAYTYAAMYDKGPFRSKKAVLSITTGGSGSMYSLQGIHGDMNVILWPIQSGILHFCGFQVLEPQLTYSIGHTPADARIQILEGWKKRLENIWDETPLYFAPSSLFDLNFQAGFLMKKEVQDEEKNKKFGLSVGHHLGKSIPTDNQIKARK

The compound `COC1=CC(=O)c2c(c(COc3cc([N+](=O)[O-])ccc3OC)c(C)n2C)C1=O` yielded a Metabolism in assay [1] of 0.05 µM/min/mg. Moreover, the IC50 is 6.5 µM with BE-NQ and 34.4 µM in the assay with BE-WT. The Enzyme activity in assay [2] was found to be 13%.

On to `CCOC(=O)c1c2c(n(C3CC3)c1C)C(=O)C=C(OC)C2=O`, for which the Metabolism in assay [1] was 36.6 µM/min/mg.

In assay [1], `COC1=CC(=O)c2c(c(COc3ccc(NC(C)=O)cc3)c(C)n2C)C1=O` returned a Metabolism of 0.38 µM/min/mg. Further, the values for the IC50 in the assay with BE-NQ and with BE-WT were 6.6 µM and 10.3 µM, respectively.

In turn, `COC1=CC(=O)c2c(c(COc3ccc([N+](=O)[O-])cc3OC)c(C)n2C)C1=O` came in with a Metabolism in assay [1] of 0.05 µM/min/mg. For the same compound, the IC50 with BE-NQ stood at 0.51 µM; in the assay on BE-WT, 1.5 µM.

Compound `CCCn1c(C)c(CO)c2c1C(=O)C(C)=C(OC)C2=O` returned a Metabolism in assay [1] of 1.7 µM/min/mg.

In the case of `CCOC(=O)c1c2c(n(-c3ccc(F)cc3)c1C)C(=O)C=C(OC)C2=O`, in assay [1], the Metabolism came out at 3.9 µM/min/mg.

For the compound `CCOC(=S)SCc1c2c(n(C)c1C)C(=O)C=C(OC)C2=O`, the Metabolism in assay [1] is 1.1 µM/min/mg. Besides, the IC50 with BE-NQ and in the assay with BE-WT was more than 50 µM throughout.

In turn, `COC1=CC(=O)c2c(c(COc3ccc([N+](=O)[O-])cc3F)c(C)n2C)C1=O` displayed a Metabolism in assay [1] of 0.05 µM/min/mg. Moreover, the IC50 was determined as 1.2 µM with BE-NQ and 1.5 µM with BE-WT. Besides, the Enzyme activity in assay [2] was 0%.

`COC1=C(C)C(=O)c2c(c(CO)c(C)n2CCN2CCOCC2)C1=O` registered a Metabolism in assay [1] of 7.6 µM/min/mg.

With `COC1=CC(=O)c2c(c(CO)c(C)n2C2CC2)C1=O`, the Metabolism in assay [1] is 14 µM/min/mg.

As for `COC1=CC(=O)c2[nH]c(C)c(C(C)O)c2C1=O` (centres undefined), in assay [1], the Metabolism was determined as 27.7 µM/min/mg.

Regarding `COC1=CC(=O)c2c(c(C(C)O)c(C)n2C)C1=O` (centres undefined), in assay [1], the Metabolism turned out to be 10.4 µM/min/mg.

In turn, `CCOC(=O)c1c2c(n(-c3ccccc3)c1C)C(=O)C(C)=C(OC)C2=O` came in with a Metabolism in assay [1] of 7.9 µM/min/mg.

`CCOC(=O)c1c2c(n(CCN3CCOCC3)c1C)C(=O)C(C)=C(OC)C2=O` returned a Metabolism in assay [1] of 39.4 µM/min/mg.

In assay [1], `COC1=CC(=O)c2c(c(COc3ccc([N+](=O)[O-])cc3)cn2C)C1=O` came in with a Metabolism of 0.29 µM/min/mg. Moreover, the IC50 was 0.44 µM in the assay with BE-NQ and 1.05 µM in the assay on BE-WT. In assay [2], the Enzyme activity was 52%.

Compound `COC1=CC(=O)c2c(c(COc3ccccc3)c(C)n2C)C1=O` had a Metabolism in assay [1] of 0.28 µM/min/mg.

Consider `CN1CCN(C2=CC(=O)c3c(c(CO)c(-c4ccccc4)n3C)C2=O)CC1`, for which the Metabolism in assay [1] came out at 0.15 µM/min/mg.

In assay [1], `CCCn1c(C)c(C(=O)OCC)c2c1C(=O)C=C(OC)C2=O` displayed a Metabolism of 77.6 µM/min/mg.

In the case of `CCc1c(C(=O)OC)c2c(n1Cc1ccccc1)C(=O)C=C(OC)C2=O`, the Metabolism in assay [1] amounted to 9.3 µM/min/mg.

For the compound `COC1=C(C)C(=O)c2c(c(CO)c(C)n2C)C1=O`, in assay [1], the Metabolism is 3.8 µM/min/mg.

In assay [1], `COC1=CC(=O)c2[nH]c(C)c(C(C)=O)c2C1=O` returned a Metabolism of 29.8 µM/min/mg.

`COC(=O)c1c2c(n(C)c1C)C(=O)C(C)=C(OC)C2=O` registered a Metabolism in assay [1] of 13.7 µM/min/mg.

On to `Cc1c(C(C)O)c2c(n1C)C(=O)C=C(N1CCOCC1)C2=O` (centres undefined), for which the Metabolism in assay [1] was 0.27 µM/min/mg.

As for `CCCn1c(C)c(C(=O)OCC)c2c1C(=O)C(C)=C(OC)C2=O`, the Metabolism in assay [1] stood at 18.6 µM/min/mg.

Compound `CCOC(=O)c1c2c(n(-c3ccccc3)c1C)C(=O)C=C(OC)C2=O` yielded a Metabolism in assay [1] of 16.4 µM/min/mg.

In assay [1], `CCc1c(CO)c2c(n1Cc1ccccc1)C(=O)C=C(OC)C2=O` returned a Metabolism of 0.9 µM/min/mg.

In the case of `CCOC(=O)c1c2c(n(C)c1-c1ccc3ccccc3c1)C(=O)C=C(OC)C2=O`, in assay [1], the Metabolism came out at 0.23 µM/min/mg. Further, the IC50 in the assay with BE-NQ was more than 50 µM; with BE-WT, 49 µM.

`COC1=CC(=O)c2c(c(COC(=O)Cc3ccc(-c4ccccc4)cc3)c(C)n2C)C1=O` gave a Metabolism in assay [1] of 0.09 µM/min/mg. In addition, the concentration for half-maximal inhibition (IC50) was determined as 5.1 µM in the assay with BE-NQ and 5.5 µM in the assay with BE-WT. The Enzyme activity in assay [2] amounted to 0%.

`COC1=CC(=O)c2c(c(CO)cn2C)C1=O` gave a Metabolism in assay [1] of 13.6 µM/min/mg. The 50% inhibitory concentration (IC50) in the assay on BE-NQ and in the assay with BE-WT was more than 50 µM each time. The Enzyme activity in assay [2] was determined as 96%.

Compound `COC1=CC(=O)c2c(c(CO)c(-c3ccc4ccccc4c3)n2C)C1=O` showed a Metabolism in assay [1] of 4 µM/min/mg. Also, the IC50 in the assay with BE-NQ and in the assay on BE-WT was more than 50 µM in each case.

As to `COC1=CC(=O)c2c(c(COC(C)=O)c(C)n2C)C1=O`, in assay [2], the Enzyme activity was 0%.

`COC1=CC(=O)c2c(c(CO)c(C)n2-c2ccc(F)cc2)C1=O`: the Metabolism in assay [1] was found to be 9.2 µM/min/mg.

`CCCn1c(C)c(CO)c2c1C(=O)C=C(OC)C2=O` gave a Metabolism in assay [1] of 1.3 µM/min/mg.

For `COC1=CC(=O)c2c(c(CO)c(C)n2-c2ccccc2)C1=O`, the Metabolism in assay [1] was found to be 6 µM/min/mg.

As to `COC1=C(C)C(=O)c2c(c(CO)c(C)n2-c2ccccc2)C1=O`, in assay [1], the Metabolism was 3 µM/min/mg.

Regarding `CCOC(=O)CNC(=O)OCc1c2c(n(C)c1C)C(=O)C=C(OC)C2=O`, the Metabolism in assay [1] was 0.11 µM/min/mg. Moreover, the IC50 in the assay with BE-NQ was determined as 3.2 µM; in the assay with BE-WT, 3.8 µM. Also, the Enzyme activity in assay [2] worked out at 19%.

For orientation: IC50 means the concentration that gives 50% inhibition.

Source of the values: ChEMBL document CHEMBL1134780, “Indolequinone antitumor agents: correlation between quinone structure and rate of metabolism by recombinant human NAD(P)H:quinone oxidoreductase. Part 2” (J Med Chem, 2001).
